Laboratory results: ChEMBL document CHEMBL4382192, “Discovery of a potent dual ALK and EGFR T790M inhibitor” (Eur J Med Chem, 2017)

Columns and labels:
[1] = Inhibition of EGFR/ALK L1152R mutant in human DFCI076 cells assessed as reduction in cell viability after 72 hrs by MTS assay; assay type: cell-based
[2] = Cmax in mouse at 10 mg/kg, po; assay type: ADME, organism-based; design: dose 10 mg/kg, route oral; conditions: in vivo
[3] = Clearance in mouse at 2 mg/kg, iv; assay type: ADME, organism-based; conditions: in vivo
[4] = Clearance in mouse at 10 mg/kg, po; assay type: ADME, organism-based; conditions: in vivo
[5] = Oral bioavailability in mouse at 10 mg/kg; assay type: ADME, organism-based; conditions: in vivo
[6] = Drug uptake in mouse lung at 10 mg/kg, po after 8 hrs; assay type: ADME, organism-based; conditions: read-out: Drug uptake
[7] = target: Tyrosine-protein kinase receptor UFO (Homo sapiens) (UniProt P30530); assay: Binding affinity to wild-type human partial length AXL (R497 to Y821 residues) expressed in bacterial expression system assessed as residual binding level at 1 uM by Kinomescan method relative to control
[8] = target: CDK4/Cyclin D3 (Homo sapiens) (UniProt P11802+P30281); assay: Binding affinity to wild-type human full length CDK4/cyclinD3 (M1 to E303 residues) expressed in mammalian expression system assessed as residual binding level at 1 uM by Kinomescan method relative to control
[9] = system: Epidermal growth factor receptor (Homo sapiens), P00533 [L858R,T790M]; assay: Binding affinity to human partial length EGFR L858R/T790M double mutant (R669 to V1011 residues) expressed in mammalian expression system assessed as residual binding level at 1 uM by Kinomescan method relative to control
Procedure, shortened: (§1)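 Kinome-wide selectivity panel run by the KINOMEscan method, with the test compound at a single concentration of 1 μM. Wild-type and mutant kinases were profiled in the same screen.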

[10] = target: Mitogen-activated protein kinase 1 (Homo sapiens) (UniProt P28482); assay: Binding affinity to wild-type human full length ERK2 (M1 to S360 residues) expressed in bacterial expression system assessed as residual binding level at 1 uM by Kinomescan method relative to control
Procedure, shortened: (§2)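 Single-point kinome-wide KINOMEscan binding panel, test compound at 1 μM, run by the provider's standard protocol.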

[11] = target: Mitogen-activated protein kinase 4 (Homo sapiens) (UniProt P31152); assay: Binding affinity to wild-type human partial length ERK4 (M1 to L365 residues) expressed in bacterial expression system assessed as residual binding level at 1 uM by Kinomescan method relative to control
[12] = target: Serine/threonine-protein kinase/endoribonuclease IRE1 (Homo sapiens) (UniProt O75460); assay: Binding affinity to wild-type human partial length ERN1 (S551 to E852 residues) expressed in mammalian expression system assessed as residual binding level at 1 uM by Kinomescan method relative to control
[13] = target: Tyrosine-protein kinase Fes/Fps (Homo sapiens) (UniProt P07332); assay: Binding affinity to wild-type human partial length FES (I527 to R822 residues) expressed in bacterial expression system assessed as residual binding level at 1 uM by Kinomescan method relative to control
[14] = target: G protein-coupled receptor kinase 4 (Homo sapiens) (UniProt P32298); assay: Binding affinity to wild-type human full length GRK4 (M1 to C578 residues) expressed in bacterial expression system assessed as residual binding level at 1 uM by Kinomescan method relative to control
[15] = target: Mitogen-activated protein kinase kinase kinase 3 (Homo sapiens) (UniProt Q99759); assay: Binding affinity to wild-type human partial length MAP3K3 (E320 to Y626 residues) expressed in mammalian expression system assessed as residual binding level at 1 uM by Kinomescan method relative to control
[16] = target: Muscle, skeletal receptor tyrosine-protein kinase (Homo sapiens) (UniProt O15146); assay: Binding affinity to wild-type human partial length MUSK (M553 to V869 residues) expressed in bacterial expression system assessed as residual binding level at 1 uM by Kinomescan method relative to control
[17] = target: Serine/threonine-protein kinase 38 (Homo sapiens) (UniProt Q15208); assay: Binding affinity to wild-type human partial length NDR1 (N33 to E449 residues) expressed in mammalian expression system assessed as residual binding level at 1 uM by Kinomescan method relative to control
[18] = target: Serine/threonine-protein kinase OSR1 (Homo sapiens) (UniProt O95747); assay: Binding affinity to wild-type human full length OSR1 (M1 to S527 residues) expressed in mammalian expression system assessed as residual binding level at 1 uM by Kinomescan method relative to control; procedure, shortened: as §2
[19] = target: Cyclin-dependent kinase 18 (Homo sapiens) (UniProt Q07002); assay: Binding affinity to wild-type human full length PCTK3 (M3 to F474 residues) expressed in bacterial expression system assessed as residual binding level at 1 uM by Kinomescan method relative to control; procedure, shortened: as §2
[20] = target: Cyclin-dependent kinase 15 (Homo sapiens) (UniProt Q96Q40); assay: Binding affinity to wild-type human full length PFTAIRE2 (M1 to W384 residues) expressed in bacterial expression system assessed as residual binding level at 1 uM by Kinomescan method relative to control; procedure, shortened: as §2
[21] = target: Serine/threonine-protein kinase PRP4 homolog (Homo sapiens) (UniProt Q13523); assay: Binding affinity to wild-type human partial length PRP4 (D657 to I1007 residues) expressed in bacterial expression system assessed as residual binding level at 1 uM by Kinomescan method relative to control
[22] = system: Proto-oncogene tyrosine-protein kinase receptor Ret (Homo sapiens), P07949 [M918T]; assay: Binding affinity to human partial length RET M918T mutant (E713 to D1014 residues) expressed in bacterial expression system assessed as residual binding level at 1 uM by Kinomescan method relative to control; procedure, shortened: as §1
[23] = target: Dual serine/threonine and tyrosine protein kinase (Homo sapiens) (UniProt Q6XUX3); assay: Binding affinity to wild-type human full length RIPK5 (M1 to T929 residues) expressed in mammalian expression system assessed as residual binding level at 1 uM by Kinomescan method relative to control
[24] = target: Serine/threonine-protein kinase tousled-like 2 (Homo sapiens) (UniProt Q86UE8); assay: Binding affinity to wild-type human partial length TLK2 (E424 to N749 residues) expressed in bacterial expression system assessed as residual binding level at 1 uM by Kinomescan method relative to control
[25] = target: TRAF2 and NCK-interacting protein kinase (Homo sapiens) (UniProt Q9UKE5); assay: Binding affinity to wild-type human partial length TNIK (D4 to K311 residues) expressed in bacterial expression system assessed as residual binding level at 1 uM by Kinomescan method relative to control
[26] = target: Serine/threonine-protein kinase ULK2 (Homo sapiens) (UniProt Q8IYT8); assay: Binding affinity to wild-type human partial length ULK2 (M1 to S301 residues) expressed in mammalian expression system assessed as residual binding level at 1 uM by Kinomescan method relative to control
[27] = target: Vascular endothelial growth factor receptor 2 (Homo sapiens) (UniProt P35968); assay: Binding affinity to wild-type human partial length VEGFR2 (R787 to P1253 residues) expressed in mammalian expression system assessed as residual binding level at 1 uM by Kinomescan method relative to control
Chain of Vascular endothelial growth factor receptor 2 (Homo sapiens) (P35968 whole entry, the tested form may be a part): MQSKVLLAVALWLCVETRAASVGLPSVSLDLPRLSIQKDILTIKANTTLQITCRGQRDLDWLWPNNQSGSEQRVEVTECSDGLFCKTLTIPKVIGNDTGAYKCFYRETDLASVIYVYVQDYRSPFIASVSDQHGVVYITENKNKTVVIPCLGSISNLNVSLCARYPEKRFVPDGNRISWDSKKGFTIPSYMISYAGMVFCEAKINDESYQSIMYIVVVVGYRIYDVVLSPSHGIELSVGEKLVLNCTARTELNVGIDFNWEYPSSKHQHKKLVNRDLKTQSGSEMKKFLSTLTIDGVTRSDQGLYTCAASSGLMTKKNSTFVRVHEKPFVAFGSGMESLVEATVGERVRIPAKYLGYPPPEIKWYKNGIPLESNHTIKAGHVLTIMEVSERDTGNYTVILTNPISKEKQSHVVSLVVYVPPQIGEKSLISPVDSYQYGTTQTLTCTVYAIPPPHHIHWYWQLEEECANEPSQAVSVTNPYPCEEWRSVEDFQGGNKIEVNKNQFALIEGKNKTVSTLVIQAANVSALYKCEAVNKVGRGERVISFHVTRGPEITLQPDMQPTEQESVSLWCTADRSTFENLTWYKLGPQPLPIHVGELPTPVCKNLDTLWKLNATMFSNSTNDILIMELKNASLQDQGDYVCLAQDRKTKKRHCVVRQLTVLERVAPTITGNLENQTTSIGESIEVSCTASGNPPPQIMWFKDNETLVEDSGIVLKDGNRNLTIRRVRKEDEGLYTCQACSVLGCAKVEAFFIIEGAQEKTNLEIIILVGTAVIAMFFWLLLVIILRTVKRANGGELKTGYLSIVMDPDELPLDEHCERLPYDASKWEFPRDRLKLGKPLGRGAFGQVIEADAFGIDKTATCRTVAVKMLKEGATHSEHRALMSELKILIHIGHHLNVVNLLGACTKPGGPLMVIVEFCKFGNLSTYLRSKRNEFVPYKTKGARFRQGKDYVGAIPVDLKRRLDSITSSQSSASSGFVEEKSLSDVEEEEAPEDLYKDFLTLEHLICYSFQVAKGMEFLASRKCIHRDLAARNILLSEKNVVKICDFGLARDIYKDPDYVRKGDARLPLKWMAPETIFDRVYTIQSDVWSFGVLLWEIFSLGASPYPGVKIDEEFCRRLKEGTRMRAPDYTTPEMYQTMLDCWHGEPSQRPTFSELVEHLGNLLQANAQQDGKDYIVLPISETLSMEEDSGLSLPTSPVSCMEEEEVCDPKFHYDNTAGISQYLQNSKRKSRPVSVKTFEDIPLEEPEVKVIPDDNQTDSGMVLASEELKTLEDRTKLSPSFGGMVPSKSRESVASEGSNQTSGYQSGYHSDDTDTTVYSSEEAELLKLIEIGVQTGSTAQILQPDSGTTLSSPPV

Chain of Mitogen-activated protein kinase 1 (Homo sapiens) (P28482 whole entry, the tested form may be a part): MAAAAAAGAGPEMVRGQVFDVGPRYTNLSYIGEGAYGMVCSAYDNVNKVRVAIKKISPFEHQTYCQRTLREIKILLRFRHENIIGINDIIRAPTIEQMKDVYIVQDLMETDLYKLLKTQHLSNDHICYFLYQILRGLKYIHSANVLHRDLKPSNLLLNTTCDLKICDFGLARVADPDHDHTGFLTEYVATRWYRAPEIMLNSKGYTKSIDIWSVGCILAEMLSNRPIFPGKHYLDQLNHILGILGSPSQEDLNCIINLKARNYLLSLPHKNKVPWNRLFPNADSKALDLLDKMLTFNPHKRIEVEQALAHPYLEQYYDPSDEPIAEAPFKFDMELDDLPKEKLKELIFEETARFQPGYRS
Chain of Serine/threonine-protein kinase tousled-like 2 (Homo sapiens) (Q86UE8 whole entry, looked up, the tested form may be a part): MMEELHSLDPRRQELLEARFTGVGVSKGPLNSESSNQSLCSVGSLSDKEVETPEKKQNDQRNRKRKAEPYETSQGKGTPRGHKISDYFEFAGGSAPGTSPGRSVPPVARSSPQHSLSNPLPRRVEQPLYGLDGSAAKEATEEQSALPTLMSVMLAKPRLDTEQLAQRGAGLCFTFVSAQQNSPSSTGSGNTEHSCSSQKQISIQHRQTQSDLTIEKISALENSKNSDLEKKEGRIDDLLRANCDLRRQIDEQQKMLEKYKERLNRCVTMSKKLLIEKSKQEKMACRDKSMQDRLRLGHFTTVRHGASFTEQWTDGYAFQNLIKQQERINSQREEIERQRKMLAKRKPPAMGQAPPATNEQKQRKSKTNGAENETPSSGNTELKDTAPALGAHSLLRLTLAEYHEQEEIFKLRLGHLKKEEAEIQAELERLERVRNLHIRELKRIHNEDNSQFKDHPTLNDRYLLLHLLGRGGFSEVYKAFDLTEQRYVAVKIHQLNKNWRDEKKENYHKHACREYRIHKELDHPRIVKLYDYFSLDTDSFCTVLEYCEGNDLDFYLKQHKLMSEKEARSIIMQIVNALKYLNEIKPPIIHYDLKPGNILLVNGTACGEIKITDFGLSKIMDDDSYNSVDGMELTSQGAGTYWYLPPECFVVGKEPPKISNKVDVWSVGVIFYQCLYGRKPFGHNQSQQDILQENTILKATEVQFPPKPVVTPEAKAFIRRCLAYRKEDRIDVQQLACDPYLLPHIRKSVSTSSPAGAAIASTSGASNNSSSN
Chain of Tyrosine-protein kinase receptor UFO (Homo sapiens) (P30530 whole entry, the tested form may be a part): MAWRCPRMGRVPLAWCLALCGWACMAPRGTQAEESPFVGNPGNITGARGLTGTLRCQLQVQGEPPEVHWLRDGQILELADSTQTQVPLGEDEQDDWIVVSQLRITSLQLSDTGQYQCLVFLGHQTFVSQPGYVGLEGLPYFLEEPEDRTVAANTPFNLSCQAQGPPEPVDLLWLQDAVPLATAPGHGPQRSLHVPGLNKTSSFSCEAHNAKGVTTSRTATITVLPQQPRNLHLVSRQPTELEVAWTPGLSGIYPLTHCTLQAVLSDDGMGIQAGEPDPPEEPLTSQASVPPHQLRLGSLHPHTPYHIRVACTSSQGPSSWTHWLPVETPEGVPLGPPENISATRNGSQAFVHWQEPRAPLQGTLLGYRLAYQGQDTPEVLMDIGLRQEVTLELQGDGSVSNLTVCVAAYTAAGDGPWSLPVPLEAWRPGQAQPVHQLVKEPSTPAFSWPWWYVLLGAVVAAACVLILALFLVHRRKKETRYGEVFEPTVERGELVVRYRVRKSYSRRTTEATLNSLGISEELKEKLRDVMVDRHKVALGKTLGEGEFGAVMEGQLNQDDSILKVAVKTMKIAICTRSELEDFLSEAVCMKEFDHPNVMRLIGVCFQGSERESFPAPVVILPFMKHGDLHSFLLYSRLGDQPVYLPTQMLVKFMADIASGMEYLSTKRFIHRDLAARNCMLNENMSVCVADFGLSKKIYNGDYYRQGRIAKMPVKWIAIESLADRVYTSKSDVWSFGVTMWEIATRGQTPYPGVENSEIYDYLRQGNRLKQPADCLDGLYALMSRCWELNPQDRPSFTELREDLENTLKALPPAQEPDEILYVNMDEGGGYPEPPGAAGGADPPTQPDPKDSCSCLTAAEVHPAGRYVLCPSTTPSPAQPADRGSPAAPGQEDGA
Chain of Cyclin-dependent kinase 18 (Homo sapiens) (Q07002 whole entry, the tested form may be a part): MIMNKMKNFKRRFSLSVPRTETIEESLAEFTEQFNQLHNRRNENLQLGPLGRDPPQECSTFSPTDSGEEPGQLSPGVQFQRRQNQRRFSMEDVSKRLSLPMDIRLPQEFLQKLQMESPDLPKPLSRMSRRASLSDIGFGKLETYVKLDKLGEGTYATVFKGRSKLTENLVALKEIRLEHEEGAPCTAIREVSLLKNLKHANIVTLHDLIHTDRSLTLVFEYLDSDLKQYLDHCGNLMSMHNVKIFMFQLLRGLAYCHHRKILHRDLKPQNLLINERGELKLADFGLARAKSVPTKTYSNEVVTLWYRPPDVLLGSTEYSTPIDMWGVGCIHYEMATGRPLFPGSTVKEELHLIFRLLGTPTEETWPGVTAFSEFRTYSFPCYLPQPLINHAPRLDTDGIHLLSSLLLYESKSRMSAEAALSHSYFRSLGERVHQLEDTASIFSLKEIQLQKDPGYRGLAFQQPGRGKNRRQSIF
Chain of Mitogen-activated protein kinase kinase kinase 3 (Homo sapiens) (Q99759 whole entry, the tested form may be a part): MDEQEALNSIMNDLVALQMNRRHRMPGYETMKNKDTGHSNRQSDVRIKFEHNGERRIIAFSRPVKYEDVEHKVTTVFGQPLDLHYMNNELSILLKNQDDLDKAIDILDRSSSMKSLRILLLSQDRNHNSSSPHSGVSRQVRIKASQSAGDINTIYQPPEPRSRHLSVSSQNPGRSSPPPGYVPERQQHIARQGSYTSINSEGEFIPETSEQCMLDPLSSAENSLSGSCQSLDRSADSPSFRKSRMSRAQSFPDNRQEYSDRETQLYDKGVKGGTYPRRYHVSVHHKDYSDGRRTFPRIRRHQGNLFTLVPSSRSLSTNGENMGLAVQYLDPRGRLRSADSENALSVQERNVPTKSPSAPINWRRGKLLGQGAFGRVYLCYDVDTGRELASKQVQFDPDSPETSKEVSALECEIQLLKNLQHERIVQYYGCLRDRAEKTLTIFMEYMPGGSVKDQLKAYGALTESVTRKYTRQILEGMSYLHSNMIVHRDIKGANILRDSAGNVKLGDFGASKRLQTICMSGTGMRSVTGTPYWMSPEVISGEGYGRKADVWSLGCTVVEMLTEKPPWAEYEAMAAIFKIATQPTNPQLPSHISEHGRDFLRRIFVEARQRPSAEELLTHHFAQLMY
Chain of Mitogen-activated protein kinase 4 (Homo sapiens) (P31152 whole entry, the tested form may be a part): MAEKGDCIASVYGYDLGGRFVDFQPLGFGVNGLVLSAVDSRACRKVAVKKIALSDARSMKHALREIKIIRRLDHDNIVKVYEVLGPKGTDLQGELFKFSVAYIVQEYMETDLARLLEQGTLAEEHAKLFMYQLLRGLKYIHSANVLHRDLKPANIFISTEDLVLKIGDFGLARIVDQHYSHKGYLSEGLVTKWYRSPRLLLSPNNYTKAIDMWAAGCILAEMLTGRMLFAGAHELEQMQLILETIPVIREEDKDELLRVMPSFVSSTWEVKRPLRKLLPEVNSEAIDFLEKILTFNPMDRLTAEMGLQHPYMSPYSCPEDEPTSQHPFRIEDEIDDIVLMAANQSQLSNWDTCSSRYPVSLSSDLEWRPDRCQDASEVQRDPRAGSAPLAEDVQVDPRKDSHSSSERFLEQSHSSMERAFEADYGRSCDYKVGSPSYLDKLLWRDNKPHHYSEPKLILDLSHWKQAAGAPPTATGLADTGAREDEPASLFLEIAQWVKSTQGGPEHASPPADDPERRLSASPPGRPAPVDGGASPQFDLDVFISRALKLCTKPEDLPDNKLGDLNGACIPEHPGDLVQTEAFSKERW

## C=CC(=O)Nc1cc(Nc2ncc(Cl)c(Nc3ccccc3S(=O)(=O)C(C)C)n2)c(OC)cc1N(C)CCN(C)C
[1]
  EC50: 0.82 µM
[2]
  Cmax: 0.52 µg/mL
[3]
  clearance: 1.74 L/h/kg
[4]
  CL/F: 6.87 L/h/kg
[5]
  bioavailability: 24%
[6]
  concentration at 8 h: 0.74 µM
[7]
  Activity: 10%
[8]
  Activity: 55%
[9]
  Activity: 0.95%
[10]
  Activity: 68%
[11]
  Activity: 82%
[12]
  Activity: 39%
[13]
  Activity: 1.4%
[14]
  Activity: 91%
[15]
  Activity: 17%
[16]
  Activity: 92%
[17]
  Activity: 56%
[18]
  Activity: 16%
[19]
  Activity: 77%
[20]
  Activity: 90%
[21]
  Activity: 82%
[22]
  Activity: 9.7%
[23]
  Activity: 60%
[24]
  Activity: 93%
[25]
  Activity: 61%
[26]
  Activity: 4.3%
[27]
  Activity: 42%
